In ChEMBL document CHEMBL4138126, “Synthesis, antiproliferative, anti-tubulin activity, and docking study of new 1,2,4-triazoles as potential combretastatin analogues” (Eur J Med Chem, 2017):

Key:
[1] = tested on: M14; assay: Growth inhibition of human M14 cells assessed as cell growth at 10 uM after 48 hrs by sulforhodamine B assay; assay type: functional; details: M14, 48 h, read-out: Activity
Outline: (§1)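 NCI 60-cell-line panel screen (nine cancer types). Compounds added at single concentration 10^-5 M, cultures incubated 48 h; growth inhibition percentages reported.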

[2] = tested on: CAKI-1; assay: Growth inhibition of human CAKI-1 cells assessed as cell growth at 10 uM after 48 hrs by sulforhodamine B assay; assay type: functional; details: CAKI-1, 48 h, read-out: Activity; outline: as §1
[3] = tested on: HepG2; assay: Cytotoxicity in human HepG2 cells assessed as reduction in cell viability incubated for 48 hrs by MTT assay; assay type: functional, cell-based; details: HepG2, 48 h
Outline: (§2)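 HepG2 and HL60 (ATCC) grown in DMEM with 10% FBS, 2 mM L-glutamine, penicillin/streptomycin, amphotericin B at 37 °C, 5% CO2. Samples dissolved in DMSO, diluted thousandfold in assay. Cells seeded in serum-free medium, treated with serial concentrations 48 h; MTT 4 h, formazan dissolved in acidified isopropanol, A570. Triplicates averaged; viability relative to untreated/vehicle control.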

[4] = tested on: Hs-578T; assay: Growth inhibition of human Hs 578T cells assessed as cell growth at 10 uM after 48 hrs by sulforhodamine B assay; assay type: functional; details: read-out: Activity; outline: as §1
[5] = tested on: OVCAR-8; assay: Growth inhibition of human OVCAR8 cells assessed as cell growth at 10 uM after 48 hrs by sulforhodamine B assay; assay type: functional; details: OVCAR-8, 48 h, read-out: Activity; outline: as §1
[6] = tested on: EKVX; assay: Growth inhibition of human EKVX cells assessed as cell growth at 10 uM after 48 hrs by sulforhodamine B assay; assay type: functional; details: read-out: Activity; outline: as §1
[7] = tested on: T47D; assay: Growth inhibition of human T47D cells assessed as cell growth at 10 uM after 48 hrs by sulforhodamine B assay; assay type: functional; details: read-out: Activity
Outline: (§3)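 NCI 60-cell-line panel from nine tumour types (leukaemia, lung, colon, CNS, melanoma, ovarian, renal, prostate, breast). Each compound was added at one single concentration, and cultures were incubated for 48 h. Results are reported as percent growth inhibition.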

[8] = tested on: MDA-MB-468; assay: Growth inhibition of human MDA-MB-468 cells assessed as cell growth at 10 uM after 48 hrs by sulforhodamine B assay; assay type: functional; details: MDA-MB-468, 48 h, read-out: Activity; outline: as §1
[9] = tested on: OVCAR-3; assay: Growth inhibition of human OVCAR3 cells assessed as cell growth at 10 uM after 48 hrs by sulforhodamine B assay; assay type: functional; details: OVCAR-3, 48 h, read-out: Activity; outline: as §1
[10] = tested on: SK-OV-3; assay: Growth inhibition of human SKOV3 cells assessed as cell growth at 10 uM after 48 hrs by sulforhodamine B assay; assay type: functional; details: SK-OV-3, 48 h, read-out: Activity; outline: as §1
[11] = tested on: NCI-H460; assay: Growth inhibition of human NCI-H460 cells assessed as cell growth at 10 uM after 48 hrs by sulforhodamine B assay; assay type: functional; details: NCI-H460, 48 h, read-out: Activity; outline: as §1
[12] = tested on: MDA-MB-435; assay: Growth inhibition of human MDA-MB-435 cells assessed as cell growth at 10 uM after 48 hrs by sulforhodamine B assay; assay type: functional; details: MDA-MB-435, 48 h, read-out: Activity; outline: as §1
[13] = tested on: SNB-19; assay: Growth inhibition of human SNB19 cells assessed as cell growth at 10 uM after 48 hrs by sulforhodamine B assay; assay type: functional; details: SNB-19, 48 h, read-out: Activity; outline: as §3
[14] = tested on: NCI-H23; assay: Growth inhibition of human NCI-H23 cells assessed as cell growth at 10 uM after 48 hrs by sulforhodamine B assay; assay type: functional; details: NCI-H23, 48 h, read-out: Activity; outline: as §1
[15] = tested on: NCI/ADR-RES; assay: Growth inhibition of human NCI-ADR-RES cells assessed as cell growth at 10 uM after 48 hrs by sulforhodamine B assay; assay type: functional; details: read-out: Activity; outline: as §1
[16] = tested on: NCI-H226; assay: Growth inhibition of human NCI-H226 cells assessed as cell growth at 10 uM after 48 hrs by sulforhodamine B assay; assay type: functional; details: NCI-H226, 48 h, read-out: Activity; outline: as §1
[17] = tested on: IGROV-1; assay: Growth inhibition of human IGROV1 cells assessed as cell growth at 10 uM after 48 hrs by sulforhodamine B assay; assay type: functional; details: IGROV-1, 48 h, read-out: Activity; outline: as §1
[18] = tested on: OVCAR-5; assay: Growth inhibition of human OVCAR5 cells assessed as cell growth at 10 uM after 48 hrs by sulforhodamine B assay; assay type: functional; details: OVCAR-5, 48 h, read-out: Activity; outline: as §1
[19] = tested on: COLO 205; assay: Growth inhibition of human COLO205 cells assessed as cell growth at 10 uM after 48 hrs by sulforhodamine B assay; assay type: functional; details: COLO 205, 48 h, read-out: Activity; outline: as §1
[20] = tested on: SF-295; assay: Growth inhibition of human SF295 cells assessed as cell growth at 10 uM after 48 hrs by sulforhodamine B assay; assay type: functional; details: SF-295, 48 h, read-out: Activity; outline: as §1
[21] = tested on: UACC-257; assay: Growth inhibition of human UACC257 cells assessed as cell growth at 10 uM after 48 hrs by sulforhodamine B assay; assay type: functional; details: UACC-257, 48 h, read-out: Activity; outline: as §3
[22] = tested on: RXF 393; assay: Growth inhibition of human RXF393 cells assessed as cell growth at 10 uM after 48 hrs by sulforhodamine B assay; assay type: functional; details: RXF 393, 48 h, read-out: Activity; outline: as §1
[23] = tested on: HL-60; assay: Cytotoxicity in human HL60 cells assessed as reduction in cell viability incubated for 48 hrs by MTT assay; assay type: functional, cell-based; details: HL-60, 48 h; outline: as §2
[24] = tested on: K562; assay: Growth inhibition of human K562 cells assessed as cell growth at 10 uM after 48 hrs by sulforhodamine B assay; assay type: functional; details: K562, 48 h, read-out: Activity; outline: as §1
[25] = tested on: SK-MEL-5; assay: Growth inhibition of human SK-MEL-5 cells assessed as cell growth at 10 uM after 48 hrs by sulforhodamine B assay; assay type: functional; details: SK-MEL-5, 48 h, read-out: Activity; outline: as §1
[26] = tested on: SN12C; assay: Growth inhibition of human SN12C cells assessed as cell growth at 10 uM after 48 hrs by sulforhodamine B assay; assay type: functional; details: read-out: Activity; outline: as §3
[27] = tested on: HCC 2998; assay: Growth inhibition of human HCC2998 cells assessed as cell growth at 10 uM after 48 hrs by sulforhodamine B assay; assay type: functional; details: HCC 2998, 48 h, read-out: Activity; outline: as §1
[28] = tested on: UACC-62; assay: Growth inhibition of human UACC62 cells assessed as cell growth at 10 uM after 48 hrs by sulforhodamine B assay; assay type: functional; details: UACC-62, 48 h, read-out: Activity; outline: as §3
[29] = tested on: SK-MEL-28; assay: Growth inhibition of human SK-MEL-28 cells assessed as cell growth at 10 uM after 48 hrs by sulforhodamine B assay; assay type: functional; details: SK-MEL-28, 48 h, read-out: Activity; outline: as §1

Row | Structure (SMILES) | growth at 10 µM [1] [%] | IC50 [3] [µM] | growth at 10 µM [4] [%] | growth at 10 µM [5] [%] | growth at 10 µM [6] [%] | growth at 10 µM [7] [%] | growth at 10 µM [8] [%] | growth at 10 µM [9] [%] | growth at 10 µM [10] [%] | growth at 10 µM [11] [%] | growth at 10 µM [12] [%] | growth at 10 µM [13] [%] | growth at 10 µM [14] [%] | growth at 10 µM [15] [%] | growth at 10 µM [16] [%] | growth at 10 µM [17] [%] | growth at 10 µM [18] [%] | growth at 10 µM [19] [%] | growth at 10 µM [20] [%] | growth at 10 µM [22] [%] | further results
1 | CCOc1ccc(-n2nc(C(=O)Nc3cc(OC)c(OC)c(OC)c3)nc2-c2cc(OC)c(OC)c(OC)c2)cc1 | 91.5 | 37.8 | 65.6 | 74 | 96.1 | 51.4 | 82 | 86.9 | 99.7 | 92.1 | 79.6 | 82.1 | 85 | 85.8 | 78.1 | 90.8 | 102 | 80.3 | 95.9 | 83.8 | growth at 10 µM [2]: 77.4%; growth at 10 µM [21]: 93.1%; IC50 [23]: > 100 µM
2 | CCOc1ccc(-n2nc(C(=O)Nc3ccc(F)c(F)c3)nc2-c2cc(OC)c(OC)c(OC)c2)cc1 | 70.2 | 31.8 | 48.1 | 42.2 | 76.5 | 41.7 | 98.6 | 61 | 85.2 | 77.9 | 70.3 | 86.8 | 77.3 | 67.5 | 69.1 | 81.3 | 101 | 63.7 | 60.5 | 84.6 | growth at 10 µM [2]: 68.5%; growth at 10 µM [21]: 89.4%; IC50 [23]: 17.1 µM
3 | COc1cccc(-n2nc(C(=O)NCc3ccccc3OC)nc2-c2cc(OC)c(OC)c(OC)c2)c1 | 99.8 | 1.67 | 99.9 | 103 | 91.1 | 75.8 | 99.9 | 101 | 96.7 | 111 | 90.8 | 100 | 90.7 | 77.4 | 96.8 | 88.5 | 113 | 101 | 95.1 | 107 | growth at 10 µM [24]: 122%; growth at 10 µM [25]: 107%; growth at 10 µM [26]: 94.8%; growth at 10 µM [27]: 92.1%; growth at 10 µM [28]: 97.4%; growth at 10 µM [29]: 115%; IC50 [23]: > 100 µM
4 | CCOc1ccc(-n2nc(C(=O)Nc3cc(F)cc(F)c3)nc2-c2cc(OC)c(OC)c(OC)c2)cc1 | 98 | 36.5 | 75.5 | 84.6 | 85.8 | 55.9 | 77 | 93.6 | 93 | 94.7 | 91 | 73.3 | 84 | 81.7 | 77.2 | 85.1 | 98.8 | 89.9 | 84.6 | 88.2 | growth at 10 µM [2]: 68.8%; growth at 10 µM [21]: 90.4%; IC50 [23]: > 100 µM
5 | COc1cccc(-n2nc(C(=O)NCc3ccccc3C)nc2-c2cc(OC)c(OC)c(OC)c2)c1 | 86.7 | 3.85 | 77.6 | 87.3 | 73.3 | 56.4 | 90.1 | 81 | 87.7 | 96.4 | 85.8 | 83.2 | 84 | 63.1 | 87.9 | 72 | 111 | 84.3 | 76.1 | 109 | growth at 10 µM [24]: 90.8%; growth at 10 µM [25]: 86.8%; growth at 10 µM [26]: 91.7%; growth at 10 µM [27]: 96%; growth at 10 µM [28]: 72.5%; growth at 10 µM [29]: 107%; IC50 [23]: 89.4 µM
6 | CCOc1ccc(-n2nc(C(=O)NCc3cccc(OC)c3)nc2-c2cc(OC)c(OC)c(OC)c2)cc1 | 92.9 | 1.9 | 93.3 | 94.3 | 89.1 | 69.8 | 87.7 | 93.5 | 85.8 | 102 | 92.5 | 90.1 | 94.3 | 82.5 | 89.4 | 80.4 | 120 | 91.8 | 90.3 | 92.5 | growth at 10 µM [24]: 88.5%; growth at 10 µM [25]: 92.2%; growth at 10 µM [26]: 96.5%; growth at 10 µM [27]: 102%; growth at 10 µM [28]: 82.9%; growth at 10 µM [29]: 109%; IC50 [23]: 98.8 µM
7 | CCOc1ccc(-n2nc(C(=O)Nc3ccc(OC)c(O)c3)nc2-c2cc(OC)c(OC)c(OC)c2)cc1 | 103 | 13.7 | 86.8 | 78.7 | 95.7 | 88.8 | 101 | 97.8 | 112 | 97.6 | 95 | 91.8 | 86.1 | 86.4 | 96.5 | 95.2 | 102 | 109 | 108 | 112 | growth at 10 µM [2]: 86.1%; growth at 10 µM [21]: 90.8%; IC50 [23]: > 100 µM
8 | CCOc1ccc(-n2nc(C(=O)Nc3ccccc3OC)nc2-c2cc(OC)c(OC)c(OC)c2)cc1 | 92.8 | – | 81.5 | 90.3 | 76.3 | 50.2 | 92.3 | 95.6 | 88.8 | 83.4 | 86.9 | 88.5 | 97.8 | 85.3 | 82.3 | 99.3 | 82.4 | 78.7 | 84.8 | 88.4 | growth at 10 µM [24]: 79.6%; growth at 10 µM [2]: 66.7%; growth at 10 µM [25]: 73.8%; growth at 10 µM [26]: 83.1%; growth at 10 µM [27]: 99.7%; growth at 10 µM [28]: 85.2%; growth at 10 µM [21]: 97.9%; growth at 10 µM [29]: 78.3%
